Calls of active or inactive are those of the source. The rule behind the calls is not given here.
Tests used:
[1] = biological target: T1, Sphingosine 1-phosphate receptor 1 (Homo sapiens, UniProt P21453); assay: Displacement of [33P]sphingosine 1 phosphate from human S1P1 receptor expressed in CHO cells; type: cell-based
[2] = biological target: T2, Sphingosine 1-phosphate receptor 4 (Homo sapiens, UniProt O95977); assay: Displacement of [33P]sphingosine 1 phosphate from human S1P4 receptor expressed in CHO cells; type: cell-based
T2 sequence (O95977 whole entry): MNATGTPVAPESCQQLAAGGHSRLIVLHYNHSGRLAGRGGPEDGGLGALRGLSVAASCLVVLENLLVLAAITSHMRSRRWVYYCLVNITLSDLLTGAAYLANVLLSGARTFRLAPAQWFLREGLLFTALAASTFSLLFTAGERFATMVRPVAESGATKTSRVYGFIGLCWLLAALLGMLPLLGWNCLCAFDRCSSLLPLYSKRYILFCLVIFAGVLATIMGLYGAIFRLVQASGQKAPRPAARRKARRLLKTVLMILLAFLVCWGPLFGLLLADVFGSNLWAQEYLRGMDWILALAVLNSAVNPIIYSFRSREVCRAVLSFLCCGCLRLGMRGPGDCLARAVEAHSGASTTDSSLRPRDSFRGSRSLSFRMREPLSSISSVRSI
Summary of the method: (§1)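 Competition binding with [33P]-labeled S1P on membranes of CHO cells stably expressing each human S1P receptor. Values are the mean of n = 3 determinations.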

[3] = biological target: Sphingosine 1-phosphate receptor 5 (Homo sapiens, UniProt Q9H228); assay: Displacement of [33P]sphingosine 1 phosphate from human S1P5 receptor expressed in CHO cells; type: cell-based; summary of the method: as §1
Sphingosine 1-phosphate receptor 5, sequence (Q9H228 whole entry): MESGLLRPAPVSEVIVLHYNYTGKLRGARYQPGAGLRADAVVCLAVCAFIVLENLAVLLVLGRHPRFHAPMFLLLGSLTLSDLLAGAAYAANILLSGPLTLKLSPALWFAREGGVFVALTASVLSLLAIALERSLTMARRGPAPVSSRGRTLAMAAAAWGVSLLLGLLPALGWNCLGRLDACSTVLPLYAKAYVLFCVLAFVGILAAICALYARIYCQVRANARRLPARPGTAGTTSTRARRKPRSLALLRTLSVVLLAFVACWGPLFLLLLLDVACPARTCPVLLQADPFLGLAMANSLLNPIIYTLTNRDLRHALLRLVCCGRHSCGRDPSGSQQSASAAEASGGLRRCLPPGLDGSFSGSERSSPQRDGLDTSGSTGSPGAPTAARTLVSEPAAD

[4] = biological target: T1, Sphingosine 1-phosphate receptor 1; assay: Activity at human S1P1 receptor expressed in CHO cells by [35S]GTPgammaS binding assay; type: functional, cell-based
Summary of the method: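 Agonism measured as ligand-induced [35S]-GTPγS binding to membranes of CHO cells stably expressing the human S1P receptor.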

[5] = biological target: Sphingosine 1-phosphate receptor 2 (Homo sapiens, UniProt O95136); assay: Displacement of [33P]sphingosine 1 phosphate from human S1P2 receptor expressed in CHO cells; type: cell-based
Sphingosine 1-phosphate receptor 2, sequence (O95136 whole entry): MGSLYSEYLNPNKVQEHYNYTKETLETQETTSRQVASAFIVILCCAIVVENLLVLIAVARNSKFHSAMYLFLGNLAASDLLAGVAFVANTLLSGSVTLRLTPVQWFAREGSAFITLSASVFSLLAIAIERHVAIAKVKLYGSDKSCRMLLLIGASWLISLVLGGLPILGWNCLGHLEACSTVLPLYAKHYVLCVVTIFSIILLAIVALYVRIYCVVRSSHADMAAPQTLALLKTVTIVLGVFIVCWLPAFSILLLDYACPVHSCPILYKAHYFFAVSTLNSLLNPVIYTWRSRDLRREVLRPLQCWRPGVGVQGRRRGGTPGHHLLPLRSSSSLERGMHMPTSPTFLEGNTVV

[6] = biological target: Sphingosine 1-phosphate receptor 3 (Homo sapiens, UniProt Q99500); assay: Displacement of [33P]sphingosine 1 phosphate from human S1P3 receptor expressed in CHO cells; type: cell-based
Sphingosine 1-phosphate receptor 3, sequence (Q99500 whole entry): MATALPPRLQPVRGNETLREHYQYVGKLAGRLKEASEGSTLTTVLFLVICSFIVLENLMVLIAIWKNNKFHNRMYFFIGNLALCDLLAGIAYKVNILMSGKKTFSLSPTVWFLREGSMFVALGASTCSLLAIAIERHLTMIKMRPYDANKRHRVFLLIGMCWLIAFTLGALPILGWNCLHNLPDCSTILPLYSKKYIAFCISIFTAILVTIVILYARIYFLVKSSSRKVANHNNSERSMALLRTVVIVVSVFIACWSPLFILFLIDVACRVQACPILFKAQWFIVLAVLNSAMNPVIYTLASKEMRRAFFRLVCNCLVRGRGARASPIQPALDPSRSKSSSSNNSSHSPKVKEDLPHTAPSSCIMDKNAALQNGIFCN

Mus musculus = assay: Decrease in peripheral blood lymphocytes in po dosed mouse after 3 hrs; type: functional
Summary of the method: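 Compound given orally to mice. Peripheral blood lymphocyte counts taken 3 h after dosing, expressed as average percent decrease in n = 3 animals versus controls (n = 3). ED50 from dose-titration.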

[7] = Plasma clearance in rhesus monkey at 1 mg/kg, po and 0.5 mg/kg, iv; type: ADME, organism-based, Macaca mulatta
Summary of the method: (§2)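 Single-dose PK at 1.0 mpk po and 0.5 mpk iv. Plasma compound levels measured.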

[8] = Volume of distribution at steady state in rat at 2 mg/kg, po and 1 mg/kg, iv; type: ADME, organism-based; conditions: in vivo, read-out: Vdss
[9] = Plasma clearance in rat at 2 mg/kg, po and 1 mg/kg, iv; type: ADME, organism-based
Summary of the method: (§3)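 Rat PK at 2.0 mpk po and 1.0 mpk iv. Plasma compound levels measured.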

[10] = Bioavailability in Beagle dog at 1 mg/kg, po and 0.5 mg/kg, iv; type: ADME, organism-based, Canis lupus familiaris; conditions: in vivo; summary of the method: as §2
[11] = Volume of distribution at steady state in rhesus monkey at 1 mg/kg, po and 0.5 mg/kg, iv; type: ADME, organism-based, Macaca mulatta; conditions: in vivo, read-out: Vdss
[12] = Bioavailability in rat at 2 mg/kg, po and 1 mg/kg, iv; type: ADME, organism-based; conditions: in vivo; summary of the method: as §3
Canis familiaris [13] = assay: Maximal decrease in peripheral blood lymphocyte in Beagle dog at 1 mg/kg, po after 24 hrs; type: functional, organism-based; design: dose 1 mg/kg; conditions: Canis lupus familiaris
Summary of the method: (§4)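 Complete blood counts run alongside plasma concentrations after a single 1.0 mpk oral dose in beagle dog or rhesus monkey. Lymphocyte counts followed over time, with PBL lowering assessed at 24 h postdose.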

[14] = Half life in Beagle dog at 1 mg/kg, po and 0.5 mg/kg, iv; conditions: in vivo
[15] = Cmax in rat at 2 mg/kg, po and 1 mg/kg, iv; type: ADME, organism-based; conditions: in vivo; summary of the method: as §3
[16] = Half life in rat at 2 mg/kg, po and 1 mg/kg, iv; type: ADME, organism-based; conditions: in vivo; summary of the method: as §3
Canis familiaris [17] = assay: Plasma clearance in Beagle dog at 1 mg/kg, po and 0.5 mg/kg, iv; type: ADME, organism-based, Canis lupus familiaris; conditions: in vivo; summary of the method: as §2
[18] = Half life in rhesus monkey at 1 mg/kg, po and 0.5 mg/kg, iv; conditions: in vivo
Canis familiaris [19] = assay: Cmax in Beagle dog at 1 mg/kg, po and 0.5 mg/kg, iv; type: ADME, organism-based, Canis lupus familiaris; conditions: in vivo; summary of the method: as §2
[20] = Volume of distribution at steady state in Beagle dog at 1 mg/kg, po and 0.5 mg/kg, iv; type: ADME, organism-based, Canis lupus familiaris; conditions: in vivo, read-out: Vdss
[21] = Cmax in rhesus monkey at 1 mg/kg, po and 0.5 mg/kg, iv; type: ADME, organism-based, Macaca mulatta; conditions: in vivo; summary of the method: as §2
[22] = Bioavailability in rhesus monkey at 1 mg/kg, po and 0.5 mg/kg, iv; type: ADME, organism-based, Macaca mulatta; conditions: in vivo; summary of the method: as §2
Rhesus monkey = assay: Maximal decrease in peripheral blood lymphocyte in rhesus monkey at 1 mg/kg, po after 24 hrs; type: functional, organism-based; design: dose 1 mg/kg; conditions: Macaca mulatta; summary of the method: as §4
[23] = Half life in rat; type: ADME, organism-based; conditions: in vivo
[24] = Oral bioavailability in rat; type: ADME, organism-based; conditions: in vivo

T1 sequence (P21453 whole entry): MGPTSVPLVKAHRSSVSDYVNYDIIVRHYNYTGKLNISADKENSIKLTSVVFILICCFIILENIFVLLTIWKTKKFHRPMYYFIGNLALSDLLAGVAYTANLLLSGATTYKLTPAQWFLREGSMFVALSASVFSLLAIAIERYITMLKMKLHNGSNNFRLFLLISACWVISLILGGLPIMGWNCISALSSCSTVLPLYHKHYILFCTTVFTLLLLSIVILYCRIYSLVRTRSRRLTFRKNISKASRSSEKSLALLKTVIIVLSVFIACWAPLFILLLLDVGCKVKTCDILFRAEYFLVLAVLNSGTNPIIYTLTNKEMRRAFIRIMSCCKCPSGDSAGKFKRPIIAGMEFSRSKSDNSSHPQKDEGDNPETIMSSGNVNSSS

SMILES | IC50 [1] | IC50 [2] | IC50 [3] | EC50 [4] | IC50 [5] [nM] | IC50 [6] | other results
O=C(O)C1CN(Cc2ccc(OCc3cc(-c4ccccc4)c(C(F)(F)F)s3)c(F)c2)C1 | 2.7 nM (antagonist) | 2700 nM (antagonist) | 41 nM (antagonist) | 1.3 nM (agonist) | > 10000 | 2100 nM (antagonist) | –
FC(F)(F)c1cccc(-c2noc(-c3cc(-c4ccccc4)c(C(F)(F)F)s3)n2)c1 | – | > 10000 nM | 4600 nM (antagonist) | – | > 10000 | > 10000 nM | –
CCCCCCCCc1ccc(CCC(N)(CO)CO)cc1 [FINGOLIMOD] | – | > 10000 nM | 2100 nM (antagonist) | – | > 10000 | > 10000 nM | ED50 (Mus musculus): 0.15 mg/kg
O=C(O)C1CN(Cc2ccc(OCc3cc(-c4ccccc4)c(C(F)(F)F)s3)c(Br)c2)C1 | 13 nM (antagonist) | 2400 nM (antagonist) | 53 nM (antagonist) | 3.3 nM (agonist) | > 10000 | > 10000 nM | –
Cc1cc(CN2CC(C(=O)O)C2)cc(C)c1OCc1cc(-c2ccccc2)c(C(F)(F)F)s1 | 4 nM (antagonist) | 120 nM (antagonist) | 12 nM (antagonist) | 1.3 nM (agonist) | > 10000 | 10000 nM | –
CCCCCCCCOc1c(Br)cc(CNCCCP(=O)(O)O)cc1OC | – | 80 nM (antagonist) | – | – | – | – | –
Cc1cc(CN2CC(C(=O)O)C2)ccc1OCc1cc(-c2ccccc2)c(C(F)(F)F)s1 | 1.8 nM (antagonist) | 1500 nM (antagonist) | 13 nM (antagonist) | 0.8 nM (agonist) | > 10000 | 7500 nM (antagonist) | clearance [7]: 1.3 mL/min/kg; Vd [8]: 5.7 L/kg; ED50 (Mus musculus): 0.18 mg/kg; clearance [9]: 8.2 mL/min/kg; bioavailability [10]: 100%; Vd [11]: 1.2 L/kg; bioavailability [12]: 88%; Activity (Canis familiaris [13]): Active; half-life [14]: 22.3 h; Cmax [15]: 500 nM; half-life [16]: 8.9 h; clearance (Canis familiaris [17]): 0.5 mL/min/kg; half-life [18]: 12.6 h; Cmax (Canis familiaris [19]): 3200 nM; Vd [20]: 0.9 L/kg; Cmax [21]: 1800 nM; bioavailability [22]: 96%; Activity (Rhesus monkey): Active
CCCCCCCCCc1ccc(CN2CCC(P(=O)(O)O)C2)cc1 (stereo not drawn) | 6.9 nM (antagonist) | 45 nM (antagonist) | 6.3 nM (antagonist) | – | > 10000 | 220 nM (antagonist) | –
COc1cc(CN2CC(C(=O)O)C2)ccc1OCc1cc(-c2ccccc2)c(C(F)(F)F)s1 | 33 nM (antagonist) | 2800 nM (antagonist) | 77 nM (antagonist) | 47 nM (agonist) | > 10000 | > 10000 nM | –
FC(F)(F)c1sc(-c2nc(-c3ccc(Cl)cc3Cl)no2)cc1-c1ccccc1 | 78 nM (antagonist) | > 10000 nM | > 10000 nM | – | > 10000 | > 10000 nM | –
O=C(O)C1CN(Cc2ccc(OCc3cc(-c4ccccc4)c(C(F)(F)F)s3)c(Cl)c2)C1 | 3.2 nM (antagonist) | 1300 nM (antagonist) | 18 nM (antagonist) | 1.4 nM (agonist) | > 10000 | 2000 nM (antagonist) | Vd [8]: 3.8 L/kg; ED50 (Mus musculus): 0.54 mg/kg; clearance [9]: 8.2 mL/min/kg; bioavailability [12]: 62%; Cmax [15]: 500 nM; half-life [16]: 7 h
CCCCCCCCCc1ccc(CN2CCC(C(=O)O)C2)cc1 (stereo not drawn) | 20 nM (antagonist) | 2500 nM (antagonist) | 29 nM (antagonist) | – | > 10000 | 2100 nM (antagonist) | ED50 (Mus musculus): 23 mg/kg; half-life [23]: 0.9 h; bioavailability [24]: > 70%
CCCCCCCCCc1ccc(CN2CC(C(=O)O)C2)cc1 | 18 nM (antagonist) | 5400 nM (antagonist) | 11 nM (antagonist) | – | > 10000 | 4900 nM (antagonist) | ED50 (Mus musculus): 5.2 mg/kg; half-life [23]: 1.4 h; bioavailability [24]: > 70%
FC(F)(F)c1sc(-c2nc(-c3ccccc3)no2)cc1-c1ccccc1 | 25 nM (antagonist) | > 10000 nM | > 10000 nM | – | > 10000 | > 10000 nM | –
CCc1cc(CN2CC(C(=O)O)C2)ccc1OCc1cc(-c2ccccc2)c(C(F)(F)F)s1 | 3.5 nM (antagonist) | > 10000 nM | 10 nM (antagonist) | 1.4 nM (agonist) | > 10000 | 4300 nM (antagonist) | –
O=C(O)C1CN(Cc2cc(Cl)c(OCc3cc(-c4ccccc4)c(C(F)(F)F)s3)c(Cl)c2)C1 | 7.5 nM (antagonist) | 640 nM (antagonist) | 33 nM (antagonist) | 2.7 nM (agonist) | > 10000 | > 10000 nM | –
O=C(O)C1CCN(Cc2ccc(OCc3cc(-c4ccccc4)c(C(F)(F)F)s3)cc2)C1 (stereo not drawn) | 4.3 nM (antagonist) | 790 nM (antagonist) | 120 nM (antagonist) | 2.4 nM (agonist) | > 10000 | 1000 nM (antagonist) | –
O=C(O)C1CN(Cc2ccc(OCc3cc(-c4ccccc4)c(C(F)(F)F)s3)c(C(F)(F)F)c2)C1 | 7.7 nM (antagonist) | 340 nM (antagonist) | 21 nM (antagonist) | 5.9 nM (agonist) | > 10000 | > 10000 nM | –
CCCCCCCCCCCCC/C=C/[C@@H](O)[C@@H](N)COP(=O)(O)O | 0.67 nM (antagonist) | 34 nM (antagonist) | – | – | – | 0.26 nM (antagonist) | –

— ChEMBL document CHEMBL1149292, “A rational utilization of high-throughput screening affords selective, orally bioavailable 1-benzyl-3-carboxyazetidine sphingosine-1-phosphate-1 receptor agonists” (J Med Chem, 2004)
